PG9 Ab binder – binders of HIV-1 gp120 antibody PG9, primary screen, biochemical, TR-FRET; TR-FRET gp120-PG9 antibody binding; AID 624416, 2012; actives 0.43% (n = 360,000); inhibition, % at 6.7 µM; in the data active = inhibition above about 8.5%
NR2E3 ag-1 – inhibitors of NR2E3-RetCOR corepressor binding, primary screen, NR2E3 agonist project, biochemical, TR-FRET, GST-NR2E3, biotin-RetCOR; 1536-well; inhibition of corepressor binding, % at 4.78 µM; actives 0.12% (n = 320,000);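 active = percent inhibition above the cutoff of mean plus 3 SD of all tested compounds, set per screening campaign, cut at about 20% in these data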
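Assay system: NR2E3–RetCOR corepressor complex. Quantity: 1.35 nM GST-NR2E3. Buffer or medium: pH 7.5 Tris-based buffer. Reagent: biotinylated RetCOR corepressor at 7 nM final. Schedule: 5 h at 4 °C. Detection: TR-FRET, emission read at 617 and 671 nm. Replicates: one well per compound, singlicate testing.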
NR2E3 ag-2 – NR2E3 agonists in two-hybrid cells, primary screen, cell-based, luminescence, CHO-S, Gal4-NCOR/VP16-NR2E3 | Photoreceptor-specific nuclear receptor (Homo sapiens), Q9Y5X4 | actives 0.35% (n = 360,000) | luciferase | inhibition of corepressor binding, % at 3.98 µM;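 active = inhibition above the mean of all tested compounds plus 3 SD, cut at about 70% in these data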;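 also: higher means lower luciferase signal from less NR2E3 corepressor binding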
Rev-erbA mod – modulators of Rev-erb alpha DNA binding, primary screen, biochemical, FITC-DNA, fluorescence polarization, uHTS; Nuclear receptor subfamily 1 group D member 1 (Homo sapiens), P20393; activity, % at 10 µM; Rev-erbα–FITC-DNA binding, 90 min; actives 0.79% (n = 370,000);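 active = activity above about 14%, limit read from the data; passing the limit was not always enough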
Target sequence (P20393 whole entry, looked up): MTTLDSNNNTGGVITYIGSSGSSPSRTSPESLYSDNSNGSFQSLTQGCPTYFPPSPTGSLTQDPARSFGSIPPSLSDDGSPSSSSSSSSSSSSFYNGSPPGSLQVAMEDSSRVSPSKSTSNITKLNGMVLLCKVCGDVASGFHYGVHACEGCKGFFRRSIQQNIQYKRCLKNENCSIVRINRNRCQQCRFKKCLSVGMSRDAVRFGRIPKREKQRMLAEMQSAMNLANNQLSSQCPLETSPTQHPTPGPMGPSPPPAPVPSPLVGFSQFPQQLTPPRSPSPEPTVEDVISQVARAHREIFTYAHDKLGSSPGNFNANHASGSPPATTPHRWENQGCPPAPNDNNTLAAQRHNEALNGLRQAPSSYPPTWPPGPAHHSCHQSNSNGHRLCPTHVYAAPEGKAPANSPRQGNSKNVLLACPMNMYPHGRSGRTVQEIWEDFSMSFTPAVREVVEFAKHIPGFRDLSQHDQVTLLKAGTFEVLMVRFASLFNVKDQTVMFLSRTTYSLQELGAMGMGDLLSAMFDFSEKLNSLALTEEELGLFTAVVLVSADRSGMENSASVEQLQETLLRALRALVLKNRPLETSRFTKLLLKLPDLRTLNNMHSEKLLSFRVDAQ
NR2E3 ag conf – NR2E3 agonist confirmation in cells, cell-based, luminescence, CHO-S two-hybrid | shares compounds with NR2E3 ag-2 | CHO-S mammalian two-hybrid NR2E3-NCOR, luciferase luminescence | inhibition, % at 3.98 µM | actives 51% (n = 2,300);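 active = average inhibition above a cutoff equal to the mean inhibition of all tested compounds plus one SD, cut at about 70% in these data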
GAL4-VP16 luc – GAL4-VP16 reporter modulators, confirmation, counter-screen for NR2E3 agonist project, cell-based, luminescence, CHO-S, high throughput | shares compounds with NR2E3 ag-2 | CHO-S GAL4-VP16 luciferase reporter | inhibition, % at 3.98 µM | actives 29% (n = 2,300);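 active = mean inhibition above a cutoff equal to the average over all tested compounds plus one standard deviation, cut at about 70% in these data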;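 also: luciferase from a UAS reporter driven by GAL4-VP16 transactivation; higher means less reporter light so more repression of VP16 activity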
PG9 binder conf – binders of anti-gp120 antibody PG9, confirmation, biochemical, TR-FRET | shares compounds with PG9 Ab binder | TR-FRET PG9 antibody binding | inhibition, % at 6.7 µM | actives 90% (n = 1,500) | AID 651571, 2012; in the data active = inhibition above about 9%
PGV04 Ab binding – binders of control antibody PGV04, counter-screen for PG9 antibody binder project, biochemical, TR-FRET, distinct HIV envelope site. TR-FRET PGV04 antibody-gp120 binding. shares compounds with PG9 Ab binder. actives 95% (n = 1,500). inhibition, % at 6.7 µM; in the data active = inhibition above about 9.5%
Rev-erbA confirm – modulators of Rev-erb alpha DNA binding, confirmation, biochemical, FITC-DNA, fluorescence polarization, single point; shares compounds with Rev-erbA mod; 90 min; activation, % at 25 µM; actives 61% (n = 3,000); AID 1259319, 2017;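 active = activation at or above a set limit, or at least 3 SD above the negative control mean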
RORg DNA counter – modulation of RORgamma DNA binding, dose response, counter-screen for Rev-erb alpha modulator project, biochemical, fluorescence polarization, FITC-DNA; shares compounds with Rev-erbA mod; purified RORgamma protein-FITC-DNA binding; IC50, µM; actives 8% (n = 910);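 active = Compounds whose fitted half-maximal concentration for disrupting protein-DNA binding is below 10 micromolar; the record names Rev-erb in its text, so the target is in doubt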
A number is an active result; n = inactive; x = no result given. Rows were chosen to be rich in hits. Some 1.4% of all compounds tested hit in one or more screens of this group.

SMILES	PG9 Ab binder	NR2E3 ag-1	NR2E3 ag-2	Rev-erbA mod	Rev-erbA confirm	others
Cc1c(N=Nc2c(O)[nH]c(=S)[nH]c2=O)c(=O)n(-c2ccccc2)n1C	n	n	n	n	x
O=[N+]([O-])c1ccc(NC2CCCC2)c2ccncc12	x	n	n	x	x
CCOC(=O)c1sc(N=Nc2c(O)[nH]c(=O)[nH]c2=O)c(C(=O)OCC)c1C	x	n	x	x	x
CCOC(=O)C1CCCN(c2ccc([N+](=O)[O-])c3nonc23)C1 (stereo unspecified)	n	x	n	57.5	57.1	RORg DNA counter=2.47
COc1cc2nc(CN3CC=C(c4ccccc4)CC3)[nH]c(=O)c2cc1OC	n	n	90.2	n	x	NR2E3 ag conf=99.3;GAL4-VP16 luc=n
N#CCC[C@H]1CC[C@]2(CCCN(Cc3ccccn3)C2)O1	x	x	x	n	x
O=C(NC(Cc1ccccc1)P(=O)(O)Oc1ccccc1)OCc1ccccc1 (stereo unspecified)	x	x	x	n	x
Cc1ccc(-n2c(O)c(/C=N/c3ncc(Br)cc3Br)c(=O)[nH]c2=O)cc1	n	n	n	131.3	143.5	RORg DNA counter=n
O=C(NCCN1CCC2(CC1)C(=O)NCN2c1ccccc1)C(c1ccccc1)c1ccccc1	n	x	x	n	x
O=C(O)CCCO	x	x	x	n	x
COC(COC(N)=O)C1=C(N2CC2)C(=O)C(C)=C(N2CC2)C1=O (stereo unspecified)	n	x	n	n	x
COc1cc2c(cc1OC)-c1c3c(cc4c1[C@@H](C2)N(C)CC4)OCO3	n	n	n	15.4	n
CC(C)CC(C)N (stereo unspecified)	n	n	n	18.9	n
CCC(=O)O[C@H]1CCC2C3CCC4=CC(=O)CC[C@]4(C)C3CC[C@@]21C (stereo partly specified)	x	x	x	n	x
C[C@]12CCC(=O)C=C1C=CC1C2CC[C@@]2(C)C1CC[C@@]2(O)CCC(=O)O (stereo partly specified)	x	x	x	n	x
O=[N+]([O-])c1ccc(N2CCCC2)c2ccncc12	n	n	n	35.8	35.4	RORg DNA counter=n
C=CCN1CC[C@]23c4c5ccc(O)c4O[C@@H]2C(=O)CC[C@@]3(O)[C@H]1C5	x	x	x	n	x
C[C@H]1CCC/C=C/[C@@H]2C[C@H](O)C[C@H]2[C@H](O)/C=C/C(=O)O1	n	n	95.2	n	x	NR2E3 ag conf=98.8;GAL4-VP16 luc=n
O=C(CN1C(=O)[C@@H](Cc2c[nH]c3ccccc23)N=C(c2ccccc2)c2ccccc21)NC1CCCCC1	x	x	x	n	x
CCOc1ccc2nc(N=Nc3c(O)[nH]c(=O)[nH]c3=O)sc2c1	n	n	n	25.4	n
Cn1c(O)c(/C=C2\C=Nc3ccccc32)c(=O)n(C)c1=O	18.3	n	n	n	x	PG9 binder conf=13.4;PGV04 Ab binding=28.0
CCOc1ccc2nc(N=Nc3c(O)[nH]c(=S)[nH]c3=O)sc2c1	n	n	n	24.6	36.2	RORg DNA counter=n

High-throughput results from PubChem.
